In ChEMBL document CHEMBL5338759, “N-Phenyl-1-(phenylsulfonyl)-1H-1,2,4-triazol-3-amine as a New Class of HIV-1 Non-nucleoside Reverse Transcriptase Inhibitor” (J Med Chem, 2023):

Assays:
[1] = AUC (0 to infinity) in BALB/c mouse plasma at 250 mg/kg, IG measured at 0.5 to 24 hrs by HPLC-MS analysis; format: ADME, organism-based; design: time 0.5-24 hrs, dose 250 mg/kg, route ig; settings: in vivo, po
Procedure, shortened: (§1)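 Mice averaging 20 g (24 animals) were fasted 1 h before and 1 h after dosing. They received 250 mg/kg as 0.5 ml suspension in 1% CMC, 0.05% Tween 80 by intragastric intubation. Blood and brain were taken after decapitation at 0.5, 1, 2, 3, 5, 8 and 24 h (3 per time point). Plasma was frozen at -20°C and brain at -120 °C. Quantification was by UPLC-HRMS (ESI+, EIC m/z 476.0691) against plasma-matrix standards. Parameters were derived by noncompartmental analysis; LLOQ 5 ng/ml, with values below it set to 2.5.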

[2] = system: Human immunodeficiency virus 1; assay: Antiviral activity against HIV1 harboring Y181C mutant infected in human TZM-bl cells; format: functional, organism-based; settings: Human immunodeficiency virus 1, TZM-bl
Procedure, shortened: (§2)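 TZM-bl cells (2x10⁵/mL) were infected with mutant virus in the presence of 15 µg/mL DEAE-dextran. A17 (IIIB variant) was grown in H9 cells; the other mutants were NL4-3-based plasmids transfected into 293T cells, then expanded in H9 cells. Compounds were tested at 0.05–500 nM (DMSO constant within an assay) for 48 hr at 37°C. Read-out was luciferase RLU from lysed cells, with at least 6 replicates over multiple days.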

[3] = Half life in BALB/c mouse brain at 250 mg/kg, IG measured at 0.5 to 24 hrs by HPLC-MS analysis; format: ADME, organism-based; settings: in vivo, po, time 0.5-24 hrs; procedure, shortened: as §1
[4] = Tmax in BALB/c mouse plasma at 250 mg/kg, IG measured at 0.5 to 24 hrs by HPLC-MS analysis; format: ADME, organism-based; settings: in vivo, po, time 0.5-24 hrs; procedure, shortened: as §1
[5] = system: Human immunodeficiency virus 1; assay: Antiviral activity against HIV1 harboring A17 mutant infected in human TZM-bl cells; format: functional, organism-based; settings: Human immunodeficiency virus 1, TZM-bl; procedure, shortened: as §2
[6] = Acute toxicity in BALB/c mouse at 2000 mg/kg, IG measured for 14 days; format: organism-based; settings: in vivo, po, 336 h, time 14 day
Procedure, shortened: (§3)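 Male Balb/C mice, 5–6 weeks old and 19–21 g, were deprived of food and water for 1.5–2 h. They were given a single intragastric 2000 mg/kg dose at 0.5 ml/20 g, prepared just before use. Controls received 0.5 ml of 1% starch gel intragastrically. There were 5 mice per group, observed for 14 days for condition and weight; weight was compared by Šídák's multiple comparisons test.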

[7] = Subacute toxicity in BALB/c mouse assessed as pathological change in kidney at 25 to 250 mg/kg, IG measured daily for 30 days by H and E staining based histological analysis; format: organism-based; settings: in vivo, po, 720 h, dose 25-250 mg/kg, time 30 day
Procedure, shortened: (§4)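 Male Balb/C mice (17 per group) received 25 or 250 mg/kg intragastrically in 1% starch gel once daily for 30 days, against starch gel controls. Internal organs were examined macroscopically after the study. Sections were paraffin-embedded and stained with hematoxylin and eosin.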

[8] = system: TZM; assay: Cytotoxicity against human TZM-bl cells assessed as reduction in cell viability by MTS assay; format: functional
[9] = Tmax in BALB/c mouse brain at 250 mg/kg, IG measured at 0.5 to 24 hrs by HPLC-MS analysis; format: ADME, organism-based; settings: po, time 0.5-24 hrs; procedure, shortened: as §1
[10] = system: Human immunodeficiency virus; assay: Antiviral activity against wild type HIV IIIB infected in human TZM-bl cells; format: functional, organism-based; settings: Human immunodeficiency virus 1, IIIB
Procedure, shortened: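 TZM-bl cells (2x10⁵/mL) infected with HIV-1 IIIB grown in H9 cells, with 15 µg/mL DEAE-dextran; serial dilutions from 10 mM DMSO stocks, DMSO held constant (0.005% or 0.05%); 37°C, 5% CO₂, 48 hr; cells lysed, luciferase RLU read.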

[11] = Subacute toxicity in BALB/c mouse assessed as pathological change in lungs at 25 to 250 mg/kg, IG measured daily for 30 days by H and E staining based histological analysis; format: organism-based; settings: in vivo, po, 720 h, dose 25-250 mg/kg, time 30 day; procedure, shortened: as §4
[12] = system: Human immunodeficiency virus 1; assay: Antiviral activity against HIV1 harboring K103N mutant infected in human TZM-bl cells; format: functional, organism-based; settings: Human immunodeficiency virus 1, TZM-bl; procedure, shortened: as §2
[13] = Subacute toxicity in BALB/c mouse assessed as effect on spleen weight at 25 to 250 mg/kg, IG measured daily for 30 days; format: organism-based; settings: in vivo, po, 720 h, dose 25-250 mg/kg, time 30 day
[14] = Subacute toxicity in BALB/c mouse assessed as pathological change in spleen at 25 to 250 mg/kg, IG measured daily for 30 days by H and E staining based histological analysis; format: organism-based; settings: in vivo, po, 720 h, dose 25-250 mg/kg, time 30 day; procedure, shortened: as §4
[15] = Selectivity ratio of IC50 for antiviral activity against wild type HIV1 IIIB infected in human TZM-bl cells to IC50 for antiviral activity against HIV1 harboring K103N mutant infected in human TZM-bl cells; format: toxicity, cell-based; settings: human immunodeficiency virus 1
Procedure, shortened: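 TZM-bl cells (2x10⁵/mL) with 15 µg/mL DEAE-dextran were infected with HIV-1 IIIB, A17 (K103N/Y181C) IIIB variant, or NL4-3-based NNRTI-resistant mutants. Compound was present at 0.05–500 nM (DMSO held constant, 0.005% or 0.05%) for 48 hr at 37°C, 5% CO₂.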

[16] = Selectivity index, ratio of CC50 for cytotoxicity against human TZM-bl cells assessed as reduction in cell viability by MTS assay to EC50 for antiviral activity against HIV1 harboring A17 mutant infected in human TZM-bl cells; format: toxicity, cell-based; settings: read-out: Ratio CC50/EC50
[17] = Neurotoxicity in mouse primary neurons assessed as loss of MAP-2 intensity at 0.0001 to 10 uM incubated for 48 hrs by semi-quantitative analysis; settings: neuron
[18] = system: TZM; assay: Cytotoxicity against human TZM-bl cells assessed as reduction in viability incubated for 48 hrs by CellTiter-Blue cell viability assay
[19] = Subacute toxicity in BALB/c mouse assessed as reduction in hemoglobin level at 25 to 250 mg/kg, IG measured daily for 30 days; format: organism-based; settings: in vivo, po, 720 h, dose 25-250 mg/kg, time 30 day
[20] = Acute toxicity in BALB/c mouse assessed as body weight gain at 2000 mg/kg, IG measured for 14 days; format: organism-based; settings: in vivo, po, 336 h, time 14 day; procedure, shortened: as §3
[21] = Subacute toxicity in BALB/c mouse assessed as effect on thymus weight at 25 to 250 mg/kg, IG measured daily for 30 days; format: organism-based; settings: in vivo, po, 720 h, dose 25-250 mg/kg, time 30 day
[22] = AUC (0 to infinity) in BALB/c mouse brain at 250 mg/kg, IG measured at 0.5 to 24 hrs by HPLC-MS analysis; format: ADME, organism-based; design: time upper 24 hrs, time lower 0.5 hrs, dose 250 mg/kg, route ig; settings: po; procedure, shortened: as §1
[23] = Subacute toxicity in BALB/c mouse assessed as reduction in WBC count at 25 to 250 mg/kg, IG measured daily for 30 days; format: organism-based; settings: in vivo, po, 720 h, dose 25-250 mg/kg, time 30 day
[24] = Subacute toxicity in BALB/c mouse assessed as reduction in RBC count at 25 to 250 mg/kg, IG measured daily for 30 days; format: organism-based, Erythrocyte; settings: in vivo, po, 720 h, dose 25-250 mg/kg, time 30 day
[25] = Metabolic stability in mouse liver microsome measured up to 60 mins presence of NADPH; format: ADME; settings: microsomes, 1 h

N#C/C=C/c1ccc2c(S(=O)(=O)n3nc(Nc4ccc(C#N)c(Cl)c4)nc3N)cccc2c1
AUC [1]: 427.7 µg·h/mL
IC50 [2]: 3.7 nM
t1/2 [3]: 11.5 h
Tmax [4]: 0.7 h
EC50 [5]: 0.689 nM
IC50 [5]: 1.3 nM
Activity [6]: Non-Toxic
Activity [7]: Non-Toxic
CC50 [8]: 4800 nM
Tmax [9]: 2 h
IC50 [10]: 0.31 nM
Activity [11]: Non-Toxic
IC50 [12]: 5.9 nM
Activity [13]: Non-Toxic
Activity [14]: Non-Toxic
Ratio IC50 [15]: 8.9
selectivity ratio [16]: 1200
Activity [17]: Non-Toxic
CC50 [18]: 4800 nM
Activity [19]: Non-Toxic
Activity [20]: Non-Toxic
Activity [21]: Non-Toxic
AUC(0-inf) [22]: 184 µg·h/mL
Activity [23]: Non-Toxic
Activity [24]: Non-Toxic
Stability [25]: Stable
